What was measured:
[1] = target: T1, 5-hydroxytryptamine receptor 6 (Homo sapiens, UniProt P50406); assay: Displacement of [3H]LSD from human 5-hydroxytryptamine 6 receptor expressed in HeLa cells; assay type: cell-based
In short: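 Human cloned 5-HT6 receptor expressed in HeLa cells. Binding measured by [3H]LSD displacement and reported as pKi. Each value is the mean of at least three experiments, each within 0.3 of the mean.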

[2] = target: T1, 5-hydroxytryptamine receptor 6; assay: Binding affinity against 5-hydroxytryptamine 6 receptor of human caudate
[3] = target: 5-hydroxytryptamine receptor 6 (Rattus norvegicus, UniProt P31388); assay: Binding affinity against 5-hydroxytryptamine 6 receptor of rat striatum; assay type: tissue-based
[4] = target: T1, 5-hydroxytryptamine receptor 6; settings: HeLa
[5] = target: 5-hydroxytryptamine receptor 6 (Rattus norvegicus) (UniProt P31388); assay: (§1) In vivo binding assay against rat 5-hydroxytryptamine 6 receptor using [125I]-SB-258,585; assay type: functional, organism-based
In short: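 Ex vivo assay. Rats were given vehicle or antagonist orally with a 4 h pretreatment, then killed. Striatum was removed and homogenised, and a binding assay with a selective 5-HT6 radioligand was run on the tissue. Potency is expressed as oral ED50 (mg/kg).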

[6] = target: 5-hydroxytryptamine receptor 6 (Rattus norvegicus) (UniProt P31388); assay: as §1; assay type: organism-based
In short: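 Ex vivo assay: rats were dosed orally with vehicle or antagonist and killed after a 4 h pretreatment. Striatum was removed and homogenised, and a binding assay with the selective 5-HT6 radioligand was run on the tissue. ED50 was expressed as mg/kg po.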

T1 sequence (P50406 whole entry): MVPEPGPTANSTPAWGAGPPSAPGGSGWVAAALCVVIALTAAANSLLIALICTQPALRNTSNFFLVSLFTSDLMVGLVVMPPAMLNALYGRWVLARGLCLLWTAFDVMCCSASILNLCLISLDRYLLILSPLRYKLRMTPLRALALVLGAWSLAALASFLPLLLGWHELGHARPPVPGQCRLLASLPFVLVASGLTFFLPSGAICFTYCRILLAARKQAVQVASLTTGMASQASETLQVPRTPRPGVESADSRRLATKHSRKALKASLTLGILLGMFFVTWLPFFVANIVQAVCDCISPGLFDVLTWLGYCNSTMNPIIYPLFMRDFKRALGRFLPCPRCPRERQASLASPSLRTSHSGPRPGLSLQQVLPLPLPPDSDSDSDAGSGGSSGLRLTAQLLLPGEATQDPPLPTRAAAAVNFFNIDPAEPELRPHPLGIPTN
5-hydroxytryptamine receptor 6 (Rattus norvegicus), sequence (P31388 whole entry): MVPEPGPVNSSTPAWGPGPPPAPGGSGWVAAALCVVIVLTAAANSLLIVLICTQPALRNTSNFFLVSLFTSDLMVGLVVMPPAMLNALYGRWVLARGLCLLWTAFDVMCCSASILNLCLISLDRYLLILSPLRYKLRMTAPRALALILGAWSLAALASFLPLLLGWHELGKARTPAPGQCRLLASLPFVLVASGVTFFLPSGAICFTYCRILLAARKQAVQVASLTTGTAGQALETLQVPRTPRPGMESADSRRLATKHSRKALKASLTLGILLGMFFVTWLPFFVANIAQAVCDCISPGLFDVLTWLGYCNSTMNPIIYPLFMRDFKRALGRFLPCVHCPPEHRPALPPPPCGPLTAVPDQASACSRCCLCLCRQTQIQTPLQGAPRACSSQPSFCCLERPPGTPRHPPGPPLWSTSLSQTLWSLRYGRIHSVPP
5-hydroxytryptamine receptor 6 (Rattus norvegicus, UniProt P31388), sequence (P31388 whole entry): as above

SMILES | Ki [1] [nM] | also measured
O=S(=O)(c1cccc(Cl)c1)n1ccc2c(N3CCNCC3)cccc21 | 0.251 | –
O=S(=O)(c1cccc(Cl)c1)n1ccc2c(N3CCNCC3)ccc(Cl)c21 | 0.316 | –
O=S(=O)(c1ccccc1Cl)n1ccc2c(N3CCNCC3)c(Cl)ccc21 | 1 | –
O=S(=O)(c1ccccc1)c1c[nH]c2c(N3CCNCC3)nccc12 | 25.1 | –
O=S(=O)(c1cccc(Cl)c1)n1cc(Cl)c2c(N3CCNCC3)cccc21 | 0.316 | –
Cc1cn(S(=O)(=O)c2cccc(Cl)c2)c2cccc(N3CCNCC3)c12 | 0.631 | –
O=S(=O)(c1ccccc1)c1c[nH]c2c(N3CCNCC3)ccnc12 | 7.94 | –
O=S(=O)(c1ccccc1Cl)n1ccc2c(N3CCNCC3)cccc21 | 0.398 | –
O=S(=O)(c1cccc2ccccc12)n1ccc2c(N3CCNCC3)c(Cl)ccc21 | 7.94 | –
O=S(=O)(c1cccc(Cl)c1)c1c[nH]c2c(N3CCNCC3)cccc12 | 0.316 | –
O=S(=O)(c1cccc(Cl)c1)n1ccc2c(N3CCNCC3)c(Cl)ccc21 | 2.51 | Ki [2]: 7.94 nM; Ki [3]: 12.6 nM; pKb [4]: 7.2; ED50 [5]: 3 mg/kg
O=S(=O)(c1ccccn1)n1ccc2c(N3CCNCC3)c(Cl)ccc21 | 0.501 | –
O=S(=O)(c1ccc(Cl)cc1)n1ccc2c(N3CCNCC3)cccc21 | 2 | –
Cc1cc2c(N3CCNCC3)cccc2n1S(=O)(=O)c1cccc(Cl)c1 | 0.398 | –
O=S(=O)(c1ccccc1)c1csc2c(N3CCNCC3)cccc12 | 0.501 | –
O=S(=O)(c1ccc(Cl)cc1)n1ccc2c(N3CCNCC3)c(Cl)ccc21 | 6.31 | –
N#Cc1ccc2c(ccn2S(=O)(=O)c2cccc(Cl)c2)c1N1CCNCC1 | 5.01 | –
Cn1cc(S(=O)(=O)c2cccc(Cl)c2)c2cccc(N3CCNCC3)c21 | 2.51 | ED50 [5]: 5 mg/kg
COc1ccc(NS(=O)(=O)c2sc3ccc(Cl)cc3c2C)cc1N1CCNCC1 | – | ED50 [6]: 11 mg/kg
O=S(=O)(c1ccccc1)c1coc2c(N3CCNCC3)cccc12 | 1.26 | –
Cc1c(S(=O)(=O)n2ccc3c(N4CCNCC4)cccc32)sc2ccc(Cl)cc12 | 3.16 | –
O=S(=O)(c1ccccn1)n1ccc2c(N3CCNCC3)cccc21 | 1 | –
O=S(=O)(c1ccc2ccccc2c1)n1ccc2c(N3CCNCC3)c(Cl)ccc21 | 25.1 | –
O=S(=O)(c1ccccc1)n1ccc2c(N3CCNCC3)c(Cl)ccc21 | 1.58 | –

From ChEMBL document CHEMBL1143480, “Bicyclic heteroarylpiperazines as selective brain penetrant 5-HT6 receptor antagonists” (Bioorg Med Chem Lett, 2005)
